Compound activity (PubChem BioAssay)
Hits are enriched below; roughly 3.1% of the tested compounds scored in any of these assays.
hERG rescue = shields human hERG channel from block by proarrhythmic agents; CHO-hERG, FluxOR thallium flux, dofetilide IC70 present; activation (rescue from dofetilide block), less the hit threshold, % at 10 µM; actives 0.51% (n = 310,000);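 active means activation above the mean of controls blocked by dofetilide plus 5 SD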;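 further: thallium influx through hERG after potassium depolarization seen as dye fluorescence rise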
KCNQ1 block = inhibitors of human KCNQ1 potassium channel; P51787; CHO-K1 KCNQ1, FluxOR thallium flux fluorescence; active compounds read high; B-score at 10 µM; actives 1.3% (n = 310,000); AID 2642;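 active means compounds whose thallium flux B-score, printed positive for inhibition, exceeds three library SD while starting fluorescence stays within three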;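 further: channel opened by potassium depolarization with thallium stimulus after 20 min compound exposure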
KCNK9 block = blocks the human KCNK9 two-pore domain potassium channel; HEK293 KCNK9, FluxOR thallium flux fluorescence; active compounds read low; B-score at 10 µM; actives 1.2% (n = 310,000); AID 488922;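 active means ratio B-score over 3 SD below the library mean, with starting fluorescence within 5 SD of its mean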;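 further: negative B-score means less thallium flux so channel inhibition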
KCNK3 block = human KCNK3 channel inhibition, primary screen | actives 0.84% (n = 340,000) | O14649 | B-score at 10 µM | CHO-KCNK3 thallium flux, FluxOR fluorescence; active compounds read low;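 active means B-score under library mean minus 4 SD, starting fluorescence ratio at most library mean plus 5 SD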;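 further: more negative B-score means stronger inhibition of thallium flux through KCNK3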
KCNQ1 pot = potentiators or activators of human KCNQ1 potassium channel. CHO-K1 KCNQ1, thallium flux FluxOR fluorescence; active compounds read high. B-score at 10 µM. actives 0.35% (n = 310,000). AID 2648;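 active means fluorescence ratio B-score, a plate-corrected score, at least three library SD, with initial intensity B-score within 5 SD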
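Doses: Single concentration per compound, DMSO matched to controls | Test system: KCNQ1-transfected CHO-K1 cells | Timing: 90 min dye loading and 20 min compound exposure, both at room temperature | Measured by: Kinetic FluxOR thallium fluorescence, 10-s 1-Hz baseline, 110-s post-stimulus read | Medium: Assay buffer with matched DMSO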
KCNQ1 block val = reconfirmed blocker of the human KCNQ1 potassium channel | shares compounds with KCNQ1 block | KCNQ1 cell line, FluxOR thallium flux fluorescence | inhibition, % at 10 µM | actives 93% (n = 1,600);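 active means primary screen active, with duplicate mean exceeding buffer control mean plus 3 SD of buffer wells, cut at about 28% in these data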
CHO KCNQ1 ctr = activity in parental CHO cells lacking KCNQ1 | shares compounds with KCNQ1 block | parental CHO-K1, FluxOR thallium flux fluorescence ratio; active compounds read low; zero means no signal rise above baseline | fluorescence ratio (Tl flux) at 10 µM | actives 21% (n = 1,600) | AID 588366;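 active means mean of duplicate thallium-flux fluorescence ratios in parental host cells more than 5 SD below the buffer control mean, cut at about 0.38 in these data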;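 further: ratio is peak minus minimum fluorescence divided by baseline fluorescence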
KCNQ1 ephys val = human KCNQ1 inhibition validated by electrophysiology. actives 20% (n = 490). shares compounds with KCNQ1 block. calls only at 10 µM. KCNQ1-CHO cells, automated patch clamp current;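 active means KCNQ1 current drop exceeding 3 SD of negative control wells, seen in both duplicate runs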;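 further: steady state current during a 2 s step from -80 to +40 mV; negative values mean current inhibition and positive values mean potentiation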
KCNQ2 spec = KCNQ1 inhibitor that also blocks rat KCNQ2 channel; shares compounds with KCNQ1 block; KCNQ2 cells, FluxOR thallium flux fluorescence; inhibition, % at 10 µM; actives 71% (n = 1,600); AID 651746;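 active means mean percent inhibition of the KCNQ2 thallium signal more than 5 SD above the buffer-only control wells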;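 further: KCNQ2 expressed in CHO cells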
KCNQ1-KCNE1 inh = human KCNQ1/KCNE1 inhibition in KCNQ1 specificity screen | shares compounds with KCNQ1 block | KCNQ1/KCNE1 cells, FluxOR thallium flux fluorescence | inhibition, % at 10 µM | actives 77% (n = 1,600);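 active means mean percent inhibition of duplicate wells above the buffer-only control mean plus 3 SD of those controls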
Large screens that a line does not name were inactive (follow-up assays come after a bar, where shown).

Cc1cc(C)c(S(=O)(=O)n2ccc3ccccc32)c(C)c1	KCNQ1 block 9 | KCNQ1 block val 106 | CHO KCNQ1 ctr 0.38 | KCNQ2 spec 116% | KCNQ1-KCNE1 inh 142%
Cc1ccc(Cl)cc1N1CCN(S(=O)(=O)c2ccc3c(c2)OCCO3)CC1	KCNQ1 block 7 | KCNQ1 block val 113 | CHO KCNQ1 ctr inactive | KCNQ2 spec 78% | KCNQ1-KCNE1 inh 128%
N#CC(C(=O)Nc1cccc(Cl)c1)=C1Nc2ccccc2N1	none
CCN1CCN(CCNC(=O)c2ccc(/C=C3/Sc4ccccc4N(Cc4cccc(Cl)c4)C3=O)cc2)CC1	KCNQ1 block 14 | KCNQ1 block val 80 | CHO KCNQ1 ctr 0.34 | KCNQ2 spec 97% | KCNQ1-KCNE1 inh 145%
Cc1ccc(NC(=O)Nc2cccnc2)cc1Cl	KCNQ1 block 7 | KCNQ1 block val 66 | CHO KCNQ1 ctr inactive | KCNQ2 spec inactive | KCNQ1-KCNE1 inh inactive
CSc1nc2ccc(NS(=O)(=O)c3ccc(Cl)s3)cc2s1	KCNQ1 block 7 | KCNQ1 block val 103 | CHO KCNQ1 ctr inactive | KCNQ2 spec inactive | KCNQ1-KCNE1 inh 70%
COc1ccccc1NC(=O)C(C)OC(=O)C1CCC(C(C)(C)C)CC1 (configuration not stated)	KCNQ1 block 7, KCNK9 block -7.1 | KCNQ1 block val 122 | CHO KCNQ1 ctr inactive | KCNQ1 ephys val inactive | KCNQ2 spec 83% | KCNQ1-KCNE1 inh 156%
Cc1ccc2c(C(=O)N3CCN(c4ccccc4)CC3)cc(-c3cccnc3)nc2c1C	KCNQ1 block 8 | KCNQ1 block val 92 | CHO KCNQ1 ctr inactive | KCNQ1 ephys val inactive | KCNQ2 spec inactive | KCNQ1-KCNE1 inh 192%
Cc1cc(C)nc(NS(=O)(=O)c2ccc(NC(=O)CCC(=O)O)cc2)n1	none
O=c1c2c3c(sc2nc(NCCO)n1CCc1ccccc1)CCCCC3	KCNQ1 block 6 | KCNQ1 block val 67 | CHO KCNQ1 ctr inactive | KCNQ2 spec 92% | KCNQ1-KCNE1 inh 100%
CCOC(=O)Cc1nn[nH]n1	KCNQ1 block 7 | KCNQ1 block val inactive | CHO KCNQ1 ctr inactive | KCNQ2 spec inactive | KCNQ1-KCNE1 inh 37%
O=C(Cn1c(=O)n(-c2cccc(C(F)(F)F)c2)c(=O)c2sccc21)NCC1CCCO1 (configuration not stated)	none
CC(=O)c1cccc(OCc2cc(C(=O)NCc3nc(C)c(C)s3)no2)c1	none
CC(=O)c1cccc(NC(=O)N2CCCC2C(=O)NCc2ccc3c(c2)OCO3)c1 (configuration not stated)	KCNQ1 block 7 | KCNQ1 block val inactive | CHO KCNQ1 ctr inactive | KCNQ2 spec inactive | KCNQ1-KCNE1 inh inactive
CCCOC(=O)C(C)n1cnc2scc(-c3ccc(C)cc3)c2c1=O (configuration not stated)	KCNQ1 block 9 | KCNQ1 block val 93 | CHO KCNQ1 ctr inactive | KCNQ1 ephys val active | KCNQ2 spec 70% | KCNQ1-KCNE1 inh 116%
Cc1csc(SCC(=O)NCc2ccccc2)n1	none
O=C(NCCn1cccn1)C1CCC(=O)N(CCc2ccc(Cl)cc2)C1 (configuration not stated)	none
Cc1ccc(-c2csc(N3CCC(NS(=O)(=O)c4ccc5c(c4)OCCO5)CC3)n2)cc1	KCNQ1 block 6 | KCNQ1 block val 106 | CHO KCNQ1 ctr inactive | KCNQ1 ephys val inactive | KCNQ2 spec 96% | KCNQ1-KCNE1 inh 100%
Cn1c(=O)c2[nH]c(-c3ccccc3)c(O)c2n(C)c1=O	KCNQ1 block 7 | KCNQ1 block val 45 | CHO KCNQ1 ctr inactive | KCNQ2 spec inactive | KCNQ1-KCNE1 inh 91%
CCOC(=O)C1C(C)=C(Nc2ccc(OC)cc2)C(=O)N1c1ccc(OC)cc1 (configuration not stated)	none
Fc1ccc2[nH]c3c(NCc4ccccc4)ncnc3c2c1	KCNQ1 block 7 | KCNQ1 block val 150 | CHO KCNQ1 ctr inactive | KCNQ1 ephys val inactive | KCNQ2 spec 73% | KCNQ1-KCNE1 inh 76%
CC1CCCN(S(=O)(=O)c2ccc3[nH]c4c(c3c2)CCCC4)C1 (configuration not stated)	KCNQ1 block 12 | KCNQ1 block val 104.0 | CHO KCNQ1 ctr inactive | KCNQ1 ephys val inactive | KCNQ2 spec 99.0% | KCNQ1-KCNE1 inh 130.5%
Cc1ccc(NC(=O)COc2cccc(C)c2C)cc1S(=O)(=O)N1CCCCCC1	KCNQ1 block 6 | KCNQ1 block val 85 | CHO KCNQ1 ctr inactive | KCNQ2 spec 119% | KCNQ1-KCNE1 inh 134%
Cc1ccc(C(=O)c2ccccc2C(=O)Nc2ccccc2)cc1	none
O=C(O)C1C2OC3C(OC(=O)C31)C2Br (configuration not stated)	none (no result: hERG rescue, KCNQ1 block, KCNK9 block, KCNQ1 pot)
CCOc1ccc(NC(=O)CSc2nnc(C3CC3)n2N)cc1	none
COc1ccc2[nH]c3c(NCc4ccco4)ncnc3c2c1	none (no result: KCNK3 block)
O=C(COc1cccc(C(F)(F)F)c1)N1CCN(c2ccc(O)cc2)CC1	none
c1ccc2c(-c3nc(C4CCCCC4)no3)cc(-c3ccncc3)nc2c1	KCNQ1 block 7 | KCNQ1 block val 84 | CHO KCNQ1 ctr inactive | KCNQ2 spec 93% | KCNQ1-KCNE1 inh 79%
O=C(CN1C(=O)C2CC=CCC2C1=O)Nc1ccc(S(=O)(=O)Nc2nccs2)cc1 (configuration not stated)	none
Cn1nc(C(F)(F)F)c2cc(C(=O)Nc3ccc(Cl)cc3)sc21	none
COc1ccc(N(CC(O)Cn2c3ccccc3c3ccccc32)S(=O)(=O)c2ccccc2)cc1 (configuration not stated)	KCNQ1 block 11, KCNK9 block -7.5 | KCNQ1 block val 107 | CHO KCNQ1 ctr inactive | KCNQ1 ephys val inactive | KCNQ2 spec inactive | KCNQ1-KCNE1 inh 148%
CC[C@@H]1CC=C[C@H]2[C@H]1C(=O)N(Cc1ccccc1)[C@H]2c1ccoc1	KCNQ1 block 9 | KCNQ1 block val 78 | CHO KCNQ1 ctr 0.38 | KCNQ2 spec 104% | KCNQ1-KCNE1 inh 114%
CN1c2ccccc2-c2nc3ccccc3n2C1c1ccncc1 (configuration not stated)	none
Cc1nc(N2CCN(Cc3ccc4c(c3)OCO4)CC2)c2oc3ccccc3c2n1	none (no result: hERG rescue, KCNQ1 block, KCNK9 block, KCNQ1 pot)
Nc1ncc(Br)cc1S(=O)(=O)Nc1cc(C(F)(F)F)cc(C(F)(F)F)c1	KCNQ1 block 10 | KCNQ1 block val 108 | CHO KCNQ1 ctr inactive | KCNQ2 spec inactive | KCNQ1-KCNE1 inh inactive
